Measured values: ChEMBL document CHEMBL4043093, “2-Oxo-3, 4-dihydropyrimido[4, 5-d]pyrimidinyl derivatives as new irreversible pan fibroblast growth factor receptor (FGFR) inhibitors” (Eur J Med Chem, 2017)

Columns and labels:
[1] = target: Serine/threonine-protein kinase PLK1 (Homo sapiens) (UniProt P53350); assay: Inhibition of wild-type human partial length PLK1 (A33 to F325 residues) expressed in HEK293 cells assessed as residual activity at 1000 nM after 30 mins by Kinomescan method relative to control; assay type: cell-based
[2] = target: Serine/threonine-protein kinase Chk2 (Homo sapiens) (UniProt O96017); assay: Inhibition of wild-type human partial length CHEK2 (S253 to E574 residues) expressed in Escherichia coli BL21 assessed as residual activity at 1000 nM after 30 mins by Kinomescan method relative to control
[3] = target: Insulin receptor (Homo sapiens) (UniProt P06213); assay: Inhibition of wild-type human partial length INSR (P997 to E1318 residues) expressed in HEK293 cells assessed as residual activity at 1000 nM after 30 mins by Kinomescan method relative to control; assay type: cell-based
[4] = target: Microtubule-associated serine/threonine-protein kinase 1 (Homo sapiens) (UniProt Q9Y2H9); assay: Inhibition of wild-type human partial length MAST1 (S346 to V730 residues) expressed in HEK293 cells assessed as residual activity at 1000 nM after 30 mins by Kinomescan method relative to control; assay type: cell-based
[5] = target: Mitogen-activated protein kinase kinase kinase kinase 3 (Homo sapiens) (UniProt Q8IVH8); assay: Inhibition of wild-type human partial length MAP4K3 (M1 to D301 residues) expressed in Escherichia coli BL21 assessed as residual activity at 1000 nM after 30 mins by Kinomescan method relative to control
[6] = target: Tyrosine-protein kinase Lyn (Homo sapiens) (UniProt P07948); assay: Inhibition of wild-type human partial length LYN (C219 to Q511 residues) expressed in Escherichia coli BL21 assessed as residual activity at 1000 nM after 30 mins by Kinomescan method relative to control
NCI-H520 = assay: Antiproliferative activity against human FGFR1-amplified NCI-H520 cells after 7 days by SRB assay; conditions: NCI-H520, 168 h
[7] = target: Mitogen-activated protein kinase kinase kinase kinase 4 (Homo sapiens) (UniProt O95819); assay: Inhibition of wild-type human partial length MAP4K4 (M1 to R310 residues) expressed in Escherichia coli BL21 assessed as residual activity at 1000 nM after 30 mins by Kinomescan method relative to control
[8] = target: Serine/threonine-protein kinase 3 (Homo sapiens) (UniProt Q13188); assay: Inhibition of wild-type human partial length MST2 (D17 to E318 residues) expressed in Escherichia coli BL21 assessed as residual activity at 1000 nM after 30 mins by Kinomescan method relative to control
[9] = target: Serine/threonine-protein kinase RIO2 (Homo sapiens) (UniProt Q9BVS4); assay: Inhibition of wild-type human partial length RIOK2 (M1 to D313 residues) expressed in HEK293 cells assessed as residual activity at 1000 nM after 30 mins by Kinomescan method relative to control; assay type: cell-based
[10] = tested on: Mast/stem cell growth factor receptor Kit (Homo sapiens), P10721 [D816V]; assay: Inhibition of human partial length KIT D816V mutant (I571 to D952 residues) expressed in Escherichia coli BL21 assessed as residual activity at 1000 nM after 30 mins by Kinomescan method relative to control
Summary of the method: (§1)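 KINOMEscan binding panel of 456 kinases, with the test compound at a single concentration of 1 µM. Read-out is Percent Control.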

[11] = target: Tyrosine-protein kinase Mer (Homo sapiens) (UniProt Q12866); assay: Inhibition of wild-type human partial length MERTK (R557 to L884 residues) expressed in Escherichia coli BL21 assessed as residual activity at 1000 nM after 30 mins by Kinomescan method relative to control
[12] = target: Tyrosine-protein kinase JAK3 (Homo sapiens) (UniProt P52333); assay: Inhibition of wild-type human partial length JAK3 JH1 catalytic domain (I781 to S1124 residues) expressed in HEK293 cells assessed as residual activity at 1000 nM after 30 mins by Kinomescan method relative to control; assay type: cell-based
[13] = target: Serine/threonine-protein kinase pim-1 (Homo sapiens) (UniProt P11309); assay: Inhibition of wild-type human partial length PIM1 (A15 to K313 residues) expressed in Escherichia coli BL21 assessed as residual activity at 1000 nM after 30 mins by Kinomescan method relative to control
[14] = target: Serine/threonine-protein kinase PAK 2 (Homo sapiens) (UniProt Q13177); assay: Inhibition of wild-type human partial length PAK2 (P151 to R525 residues) expressed in Escherichia coli BL21 assessed as residual activity at 1000 nM after 30 mins by Kinomescan method relative to control
[15] = target: Serine/threonine-protein kinase 32A (Homo sapiens) (UniProt Q8WU08); assay: Inhibition of wild-type human full length YANK1 (M1 to L396 residues) expressed in HEK293 cells assessed as residual activity at 1000 nM after 30 mins by Kinomescan method relative to control; assay type: cell-based
[16] = target: Dual specificity protein kinase CLK2 (Homo sapiens) (UniProt P49760); assay: Inhibition of wild-type human partial length CLK2 (D144 to R498 residues) expressed in Escherichia coli BL21 assessed as residual activity at 1000 nM after 30 mins by Kinomescan method relative to control
[17] = target: Muscle, skeletal receptor tyrosine-protein kinase (Homo sapiens) (UniProt O15146); assay: Inhibition of wild-type human partial length MUSK (M553 to V869 residues) expressed in Escherichia coli BL21 assessed as residual activity at 1000 nM after 30 mins by Kinomescan method relative to control
[18] = tested on: Hepatocyte growth factor receptor (Homo sapiens), P08581 [Y1235D]; assay: Inhibition of human partial length MET Y1235D mutant (D1010 to S1367 residues) expressed in Escherichia coli BL21 assessed as residual activity at 1000 nM after 30 mins by Kinomescan method relative to control; summary of the method: as §1
[19] = target: Tyrosine-protein kinase receptor UFO (Homo sapiens) (UniProt P30530); assay: Inhibition of wild-type human partial length AXL (R497 to Y821 residues) expressed in Escherichia coli BL21 assessed as residual activity at 1000 nM after 30 mins by Kinomescan method relative to control
[20] = target: Cyclin-dependent kinase 11A (Homo sapiens) (UniProt Q9UQ88); assay: Inhibition of wild-type human partial length CDC2L2 (D391 to K730 residues) expressed in Escherichia coli BL21 assessed as residual activity at 1000 nM after 30 mins by Kinomescan method relative to control
[21] = target: Serine/threonine-protein kinase 17A (Homo sapiens) (UniProt Q9UEE5); assay: Inhibition of wild-type human partial length DRAK1 (R32 to E363 residues) expressed in Escherichia coli BL21 assessed as residual activity at 1000 nM after 30 mins by Kinomescan method relative to control

Compound: COc1cc(OC)c(Cl)c(N2Cc3cnc(Nc4ccc(F)cc4)nc3N(C3CCN(C(=O)/C=C/CN(C)C)CC3)C2=O)c1Cl
- Activity [1]: 100%
- Activity [2]: 100%
- Activity [3]: 87%
- Activity [4]: 90%
- Activity [5]: 88%
- Activity [6]: 7.6%
- IC50 (NCI-H520): 8.69 nM
- Activity [7]: 100%
- Activity [8]: 64%
- Activity [9]: 100%
- Activity [10]: 41%
- Activity [11]: 85%
- Activity [12]: 98%
- Activity [13]: 97%
- Activity [14]: 100%
- Activity [15]: 100%
- Activity [16]: 100%
- Activity [17]: 94%
- Activity [18]: 100%
- Activity [19]: 92%
- Activity [20]: 88%
- Activity [21]: 96%
